Published values from different studies.
Protocols differ between the studies behind these lines.
Target: Leukocyte tyrosine kinase receptor (LTK, Homo sapiens, UniProt P29376)

For `Nc1ncc(-c2nc(N3CCOCC3)nc(N3CCOCC3)n2)c(C(F)F)n1`, the remaining binding was 26% (cell-free assay; competition with immobilised ligand; 10 µM).
For `COc1ccc(OC)c2c(=S)c3ccccc3[nH]c12`, the remaining activity was 84.5% (enzyme activity; inhibitor; radiometric; 0.5 µM).
`Cn1cc(-c2cccc(N3CCc4c(sc5c4CC(C)(C)C5)C3=O)c2CO)cc(Nc2ccncn2)c1=O` has an inhibition of 4% (enzyme activity; inhibitor; 1 µM).
For `CC(C)(C)c1nc2c(s1)c1nc(N)ncc1c1ccc(NS(=O)(=O)c3c(F)cccc3F)c(F)c12`, the remaining activity was 90% (enzyme activity; inhibitor; radiometric; 1 µM).
With `Cn1cncc1[C@](O)(COc1ccc(C#N)cc1-c1ccc(OC(F)(F)F)cc1)c1ccc(C#N)cc1` the remaining binding was 91% (cell-free assay; competition with immobilised ligand; 1 µM).
`Nc1nccc(-c2c(-c3ccc(F)cc3)ncn2C2CCNCC2)n1` has a remaining activity of 97.3% (enzyme activity; inhibitor; radiometric; 0.5 µM).
With `Cc1nn(C)cc1-c1nc2c(N3CCN(Cc4ccc(Cl)cc4)CC3)c(Cl)cnc2[nH]1` the remaining binding was 100% (binding; competition with immobilised ligand; 1 µM).
For `CC(C)(C)c1nc(-c2cccc(NS(=O)(=O)c3c(F)cccc3F)c2F)c(-c2ccnc(N)n2)s1`, the remaining activity was 93% (enzyme activity; inhibitor; radiometric; 1 µM).
With `Cn1cc(-c2cc(F)cc(N3CCn4c(cc5c4CCCC5)C3=O)c2CO)cc(Nc2ccc(N3CCN(C4COC4)CC3)cn2)c1=O` the inhibition was 11% (enzyme activity; inhibitor; 0.1 µM).
`COc1ncccc1-c1cnn2ccc(N3CCN(C(=O)OC(C)C)CC3)nc12` gave a remaining binding of 68% (binding; competition with immobilised ligand; 1 µM).
